The MIC is the lowest concentration that inhibits growth of the organism.

In brackets after ≈: the same amount, converted by molar mass. Activity calls are given as the source filed them. The calls are words filed in the database; no cut-off is given here.

Assay [1] concerns Candida albicans. Nature of the assay: Antifungal activity against Candida albicans IMRU 3669 at 5 mg/ml by agar disk diffusion assay. The settings on record: for zone of inhibition at 5000 µg/mL: Candida albicans, IMRU 3669, read-out: DIZ. The class given is functional. In short, it runs like this: (§1)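 Fungi maintained on Czapek's Dox agar; agar well diffusion with 1 cm wells and […] of each concentration (1, 2.5, 5 mg/mL) in DMF; inhibition zone diameter measured.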
In general terms: Agar diffusion results depend on both activity and mobility in agar.

Assay [2] concerns Aspergillus niger. Nature of the assay: Antifungal activity against Aspergillus niger Ferm-BAM C-21 at 1 mg/ml by agar disk diffusion assay. The format is functional. The settings on record: read-out: DIZ. A digest of the protocol: as §1
The subject of assay [3] is Salmonella typhi. Nature of the assay: Antimicrobial activity against Salmonella typhi NCIMB 9331 by macrotube dilution assay. The class given is functional, Salmonella enterica subsp. enterica serovar Typhi. The settings on record: Salmonella enterica.
Assay [4] deals with Aspergillus niger. Nature of the assay: Antifungal activity against Aspergillus niger Ferm-BAM C-21 at 5 mg/ml by agar disk diffusion assay. The format is functional. As to conditions: read-out: DIZ. In short, it runs like this: as §1
Assay [5] deals with Pseudomonas aeruginosa. Nature of the assay: Antibacterial activity against Pseudomonas aeruginosa NCIB 9016 at 2.5 mg/ml by agar disk diffusion assay. The format is functional. The settings on record: for zone of inhibition at 2500 µg/mL: Pseudomonas aeruginosa, NCIB 9016, read-out: DIZ.
Assay [6] has as its system Bacillus subtilis. In words: Antibacterial activity against Bacillus subtilis NCIB 3610 at 5 mg/ml by agar disk diffusion assay. The format is functional. The settings on record: for zone of inhibition at 5000 µg/mL: Bacillus subtilis, NCIB 3610, read-out: DIZ.
In assay [7] the test system is Aspergillus niger. Nature of the assay: Antifungal activity against Aspergillus niger Ferm-BAM C-21 at 2.5 mg/ml by agar disk diffusion assay. As to conditions: read-out: DIZ. The format is functional. A digest of the protocol: as §1
Assay [8] has as its system Bacillus subtilis. In words: Antimicrobial activity against Bacillus subtilis NCTC 1040 by macrotube dilution assay. The class given is functional.
For assay [9], the system named is Klebsiella pneumoniae. Nature of the assay: Antimicrobial activity against Klebsiella pneumoniae NCIMB 9111 by macrotube dilution assay. The format is functional.
Assay [10] has as its system Pseudomonas aeruginosa. In words: Antibacterial activity against Pseudomonas aeruginosa NCIB 9016 at 1 mg/ml by agar disk diffusion assay. The class given is functional. As to conditions: for zone of inhibition at 1000 µg/mL: Pseudomonas aeruginosa, NCIB 9016, read-out: DIZ.
For assay [11], the system named is Pseudomonas aeruginosa. In words: Antibacterial activity against Pseudomonas aeruginosa NCIB 9016 at 5 mg/ml by agar disk diffusion assay. The settings on record: for zone of inhibition at 5000 µg/mL: Pseudomonas aeruginosa, NCIB 9016, read-out: DIZ. The class given is functional.
Assay [12] concerns Bacillus subtilis. In words: Antibacterial activity against Bacillus subtilis NCIB 3610 at 2.5 mg/ml by agar disk diffusion assay. The class given is functional. As to conditions: for zone of inhibition at 2500 µg/mL: Bacillus subtilis, NCIB 3610, read-out: DIZ.
The test system of assay [13] is Candida albicans. Nature of the assay: Antifungal activity against Candida albicans IMRU 3669 at 1 mg/ml by agar disk diffusion assay. The class given is functional. The settings on record: read-out: DIZ. In short, it runs like this: as §1
For assay [14], the system named is Candida albicans. Nature of the assay: Antifungal activity against Candida albicans IMRU 3669 by macrotube dilution assay. The class given is functional. In short, it runs like this:
(§2)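 Macrotube twofold dilution per NCCLS/CLSI guidelines for fungi; 2 mg compound in 2.0 mL DMF, serially diluted across 14 tubes of Czapek's Dox medium, with a control tube; inoculum added to halve the concentration; 30 °C for 72 h; MIC is the lowest concentration without visible growth.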

For assay [15], the system named is Aspergillus niger. Nature of the assay: Antifungal activity against Aspergillus niger Ferm-BAM C-21 by macrotube dilution assay. The format is functional. A digest of the protocol: as §2
In assay [16] the test system is Bacillus subtilis. In words: Antibacterial activity against Bacillus subtilis NCIB 3610 at 1 mg/ml by agar disk diffusion assay. The format is functional. The settings on record: for zone of inhibition at 1000 µg/mL: Bacillus subtilis, NCIB 3610, read-out: DIZ.
Assay [17] relates to Candida albicans. Nature of the assay: Antifungal activity against Candida albicans IMRU 3669 at 2.5 mg/ml by agar disk diffusion assay. The class given is functional. The settings on record: read-out: DIZ. A digest of the protocol: as §1
Assay [18] concerns Staphylococcus aureus. Nature of the assay: Antimicrobial activity against Staphylococcus aureus NCTC 7447 by macrotube dilution assay. The format is functional.
Assay [19] deals with Bacillus subtilis. In words: Antibacterial activity against Bacillus subtilis NCTC 1040 at 5 mg/ml by agar disk diffusion assay. The format is functional. The settings on record: read-out: DIZ.
Assay [20] deals with Aspergillus niger. Nature of the assay: Antifungal activity against Aspergillus niger IMI 31726 at 5 mg/ml by agar disk diffusion assay. The format is functional. The settings on record: read-out: DIZ.
For assay [21], the system named is Coxsackievirus B4. In words: Antiviral activity against Coxsackievirus B4 infected african green monkey Vero cells at 10^-3 dilution of 5 mg/ml by plaque formation assay. The class given is functional. A digest of the protocol: (§3)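 Compound dilutions prepared from a 5 mg/mL DMSO stock, using the maximum non-toxic dilution for Vero cells over 3 days; 0.1 mL virus (10³) mixed with 0.1 mL compound for 1 h at room temperature; mixture inoculated onto washed Vero monolayers in 12-well plates and adsorbed at 37 °C; 2× MEM/agarose overlay applied; read-out % reduction in plaque count versus untreated virus control.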

Assay [22] has as its system Hepatovirus A. In words: Antiviral activity against HAV infected african green monkey Vero cells at 10^-3 dilution of 5 mg/ml by plaque formation assay. The format is functional. A digest of the protocol: as §3
The subject of assay [23] is Salmonella typhi. Nature of the assay: Antibacterial activity against Salmonella typhi NCIMB 9331 at 5 mg/ml by agar disk diffusion assay. The settings on record: Salmonella enterica, read-out: DIZ. The format is functional, Salmonella enterica subsp. enterica serovar Typhi.
Assay [24] has as its system Human alphaherpesvirus 1. In words: Antiviral activity against HSV1 infected african green monkey Vero cells at 10^-3 dilution of 5 mg/ml by plaque formation assay. The class given is functional. In short, it runs like this: as §3
In assay [25] the test system is Escherichia coli. Nature of the assay: Antibacterial activity against Escherichia coli NCTC 10416 at 5 mg/ml by agar disk diffusion assay. As to conditions: read-out: DIZ. The class given is functional.
In assay [26] the test system is Staphylococcus aureus. In words: Antibacterial activity against Staphylococcus aureus NCTC 7447 at 5 mg/ml by agar disk diffusion assay. As to conditions: read-out: DIZ. The class given is functional.
Assay [27] deals with Coxsackievirus B4. Nature of the assay: Antiviral activity against Coxsackievirus B4 infected african green monkey Vero cells at 10^-2 dilution of 5 mg/ml by plaque formation assay. The format is functional. In short, it runs like this: as §3
Assay [28] deals with Human alphaherpesvirus 1. In words: Antiviral activity against HSV1 infected african green monkey Vero cells at 10^-2 dilution of 5 mg/ml by plaque formation assay. The class given is functional. In short, it runs like this: as §3
Assay [29] relates to Hepatovirus A. In words: Antiviral activity against HAV infected african green monkey Vero cells at 10^-2 dilution of 5 mg/ml by plaque formation assay. The class given is functional. In short, it runs like this:
as §3

Assay [30] concerns Coxsackievirus B4. In words: Antiviral activity against Coxsackievirus B4 infected african green monkey Vero cells at 10^-4 dilution of 5 mg/ml by plaque formation assay. The format is functional, organism-based. A digest of the protocol:
as §3

Assay [31] has as its system Hepatovirus A. Nature of the assay: Antiviral activity against Hepatitis A virus infected african green monkey Vero cells at 10^-4 dilution of 5 mg/ml by plaque formation assay. The class given is functional. In short, it runs like this: as §3
In assay [32] the test system is Human alphaherpesvirus 1. Nature of the assay: Antiviral activity against HSV1 infected african green monkey Vero cells at 10^-4 dilution of 5 mg/ml by plaque formation assay. The class given is functional. A digest of the protocol:
as §3

As to `N#CC(=S)Nc1ccc(Cl)c(Cl)c1`, the figures for the zone of inhibition at 5000 µg/mL in [1] and in assay [4] were 44 mm and 56 mm, respectively. In addition, the results for the zone of inhibition at 1000 µg/mL in assay [2] and in assay [13] were 29 mm and 37 mm, respectively. For the same compound, the MIC came to 0.24 µg/mL (≈ 1.04 µM) in assay [3]; 0.97 µg/mL (≈ 4.2 µM) in assay [8]; 1.95 µg/mL (≈ 8.44 µM) in assay [9]; 0.97 µg/mL (≈ 4.2 µM) in assay [14]; 15.6 µg/mL (≈ 67.5 µM) in [15]; 3.9 µg/mL (≈ 16.9 µM) in assay [18]. The “diameter of the inhibition zone (DIZ)” value in assay [5] worked out at 37 mm; in [6] it was 43 mm; in [10], 35 mm; in assay [11], 38 mm; in [12] it was 41 mm; in assay [16], 40 mm. Also, the zone of inhibition at 2500 µg/mL came out at 45 mm in assay [7] and 40 mm in [17].

With `CCOc1ccc(N2C(=O)N(c3ccc4c(c3)Cc3ccccc3-4)C(=N)C2=S)cc1`, the zone of inhibition at 5000 µg/mL was 15 mm in [1]; 17 mm in assay [19]; 20 mm in [20]; 18 mm in assay [23]; 17 mm in assay [25]; 19 mm in assay [26]. The outcome in assay [21] and in [22] was inactive. For the same compound, in [24], the Activity was found to be 50%.

With `N=C1C(=S)N(c2ccc(I)cc2)C(=S)N1c1ccc(I)cc1`, the zone of inhibition at 5000 µg/mL in [1] was 21 mm; in assay [4], 17 mm; in [6] it was 24 mm; in assay [11] it was 20 mm. Also, the zone of inhibition at 1000 µg/mL stood at 12 mm in assay [2], 15 mm in [10], 19 mm in assay [13] and 19 mm in [16]. The MIC amounted to 1.95 µg/mL (≈ 3.55 µM) in assay [3]; 3.9 µg/mL (≈ 7.1 µM) in [8]; 7.8 µg/mL (≈ 14.2 µM) in [9]; 1.95 µg/mL (≈ 3.55 µM) in assay [14]; 0.49 µg/mL (≈ 0.892 µM) in assay [15]; 15.6 µg/mL (≈ 28.4 µM) in assay [18]. Besides, the zone of inhibition at 2500 µg/mL in [5] worked out at 17 mm; in assay [7], 15 mm; in assay [12] it was 21 mm; in assay [17], 20 mm.

As to `CCOc1ccc(N2C(=O)N(c3ccc4c(c3)Cc3ccccc3-4)C(=O)C2=S)cc1`, the zone of inhibition at 5000 µg/mL is 14.5 mm in [1]; 17 mm in assay [19]; 17.5 mm in assay [23]; 19 mm in [25]; 15.5 mm in assay [26]. Besides, the Activity in [27] came to 60%; in [28], 50%; in [29], 50%.

Take `N=C1C(=S)N(c2ccc(Cl)c(Cl)c2)C(=O)N1c1ccc(Cl)cc1`: the “diameter of the inhibition zone (DIZ)” value in [1] is 14 mm. In addition, the zone of inhibition at 5000 µg/mL in assay [1] was 17 mm; in [4], 17 mm; in assay [19], 16 mm; in assay [6], 14 mm; in assay [20], 21 mm; in assay [11], 18 mm. Further, the figures for the zone of inhibition at 5000 µg/mL in assay [23], in [25] and in assay [26] were 17 mm, 19 mm and 16 mm, respectively. For the same compound, the zone of inhibition at 2500 µg/mL was 16 mm in [5], 15 mm in assay [7], 13 mm in assay [12] and 13 mm in assay [17]. Moreover, the zone of inhibition at 1000 µg/mL in assay [10] was determined as 15 mm; in [16], 13 mm. Moreover, the result in [30], in assay [31] and in assay [32] was inactive.

As for `N=C1C(=S)N(c2ccc(I)cc2)C(=O)N1c1ccc2c(c1)Cc1ccccc1-2`, the zone of inhibition at 5000 µg/mL in [1] was found to be 13 mm; in [19], 13.5 mm; in assay [23] it was 17 mm; in assay [25] it was 15 mm; in assay [26], 13.5 mm. Also, the Activity in assay [21] is recorded as 50%; in assay [22], 50%; in assay [24], 70%.

These data come from ChEMBL document CHEMBL1155362, “Synthesis, characterization and derivatization of some novel types of mono- and bis-imidazolidineiminothiones and imidazolidineiminodithiones with antitumor, antiviral, antibacterial and antifungal activities--part I” (Eur J Med Chem, 2009).
